For series [1] the following is noted: METH alone, no antibody; ref Riviere et al.[21]; cited from earlier work.
Series [2] in a line: Prediction of human elimination half-life from rat values. Also noted: species or system humans. Conditions: extrapolated from rat: human ClT about one-third of rat, similar Vdss.
A short description of series [3]: Modified radioimmunoassay. The format is binding. Conditions: modified RIA, [3H]-METH tracer, complete inhibition curve.
A short description of series [4]: GLP in vivo rat toxicology study.
Series [5] can be described thus: Preliminary surface plasmon resonance study of on-off rates. To be noted: data not shown. The format is binding. (In SPR one partner is held on a chip, and binding of the other changes the refractive index at the surface.)
Series [6] is described as follows: GLP human tissue cross-reactivity study. Conditions: human tissues, results not shown.
A short description of series [7]: Ch-mAb7F9 pharmacokinetics in rats. The series is classed as in vivo, Male, Sprague Dawley rats. To be noted: for ClT / Vdss / t1/2λz: rat. In a few lines:
(§1)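 Male Sprague Dawley rats (n = 12/group), housed individually, got a single IV antibody dose via tail vein over about 2 min. The dose was ultracentrifuged (~100,000 g, 1 h, 5 °C) and diluted in PBS (15 mM sodium phosphate, 150 mM NaCl). METH 1 mg/kg (in 0.9% NaCl) or saline was given SC 24 h later. Six tail-vein samples were drawn over 3 wk. Non-compartmental sparse-sampling analysis used mean concentration per time point: ClT = D/AUC, Vdss = D·AUMC/AUC², […].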

A short description of series [8]: METH pharmacokinetics in rats after anti-METH mAb treatment. The format is in vivo, Male, Sprague Dawley rats. To be noted: rat. In a few lines:
as §1

The format of series [9] is in vivo, Male, Sprague Dawley rats. Conditions: rats, single antibody dose, throughout the study. A digest of the protocol:
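Body weights and general health observations were recorded for each rat throughout the 3-week study after the single IV antibody dose and 24-h SC challenge. Body weight and hematocrit are given as mean ± standard deviation.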

A short description of series [10]: Isothermal titration calorimetry. The format is binding. In a few lines:
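For isothermal titration calorimetry, 86 μM METH was titrated into 5 μM antibody at 307 rpm. Each run had 28 injections of 10 μL, spaced 200 s, at 37 °C in PBS pH 6.5. A one-site model gave N, ΔH, ΔS and the association constant (the reciprocal of KD). Activity was derived from N and molecular weights, with 2.07 μg METH/mg mAb taken as 100% active.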
For orientation: Isothermal titration calorimetry measures the heat released or taken up as one component is titrated into another.

[11] abbreviates: ch-mAb7F9 15 mg/kg IV, saline challenge.
[12] abbreviates: ch-mAb7F9 15 mg/kg IV, with METH 1 mg/kg SC 24 h later.
Where [13] appears, read: ch-mAb7F9 150 mg/kg IV, saline challenge.
[14] abbreviates: ch-mAb7F9 150 mg/kg IV, with METH 1 mg/kg SC 24 h later.

Like-named read-outs stand apart in the source and are kept apart here.

As usually defined, the Kd is a measure of binding affinity in units of concentration.

Turning to (+)-methamphetamine, in [1], the “METH ClT” value is 181400 mL/day/kg, the “METH Vdss” value was 9 L/kg and the “METH t1/2λz” value is 1.1 h.

B1: ch-mAb7F9: human-mouse chimeric anti-METH monoclonal antibody; mAb7F9 variable region joined to human IgG2κ constant domains (antibody, V domains shown)
VH: EIQLQQSGPELGKPGASVKVSCRASGFSFADYYIYWVKQSHGKSLELIGYIDPFNGGDTYNQIFKGKATLTVDKSSSTAFMYLNSLTSEDSAVYYCAAFRNPSFDFWGQGTTLTVSS
VL: QIVLIQSPPIMSASPGEKVTLTCSASSSVSSRYLYWYQQKPGSSPKLWIYGTSNLASGVPARFSGSGSGTSFSLTISSMEAEDAASYFCHQWSSFPFTFGSGTKLEIK
B1: the “predicted t1/2λz in humans” value in series [2] is at most 3 wk. The Kd in [3] came out at 6.9 nM; in [10] (read-out: KD (ITC, average), ITC, 37 °C, PBS pH 6.5), 49 nM. The elimination half-life in series [4] (GLP rat toxicology study, samples for 56 d, results not shown) lay in the range of 190 to 288 h. The “no-observed-adverse-effect level, NOAEL” value in [4] (rat, single doses, GLP) turned out to be 400 mg/kg. Further, in series [5], the “on-off rates of METH binding” value is “both reactions are fast”. In series [6], the tissue staining entry is “the staining was cytoplasmic”. Moreover, the ClT was found to be 6.9 mL/day/kg in series [7] (setting [11]), 6.1 mL/day/kg in series [7] (setting [12]), 6.5 mL/day/kg in series [7] (setting [13]) and 7.6 mL/day/kg in series [7] (setting [14]). Moreover, the Vdss in [7] (setting [11]) worked out at 0.1084 L/kg; in series [7] (setting [12]) it was 0.1151 L/kg; in series [7] (setting [13]), 0.1083 L/kg; in series [7] (setting [14]), 0.1082 L/kg. Moreover, the t1/2λz turned out to be 262 h in [7] (setting [11]), 314 h in series [7] (setting [12]), 276 h in [7] (setting [13]) and 235 h in [7] (setting [14]). Besides, the “t1/2λz (range over groups)” value in [7] (rats, current studies, 15 and 150 mg/kg) is 240 to 312 h. Further, in [8] (150 mg/kg mAb dose), the “decrease of METH clearance compared with mAb7F9” value is “approximately 50%”. The “METH ClT” value in [8] (METH 1 mg/kg SC 24 h after mAb 15 mg/kg IV) was 13800 mL/day/kg; in series [8] (METH 1 mg/kg SC 24 h after mAb 150 mg/kg IV), 926 mL/day/kg. Also, the “decrease of METH Vdss compared with METH alone” value was ~ 5 fold in series [8] (ch-mAb7F9 15 mg/kg) and around 25 fold in [8] (ch-mAb7F9 150 mg/kg). For the same molecule, the “increase in METH t1/2λz compared with METH alone” value in [8] (ch-mAb7F9 15 mg/kg) turned out to be 2.1 fold; in series [8] (ch-mAb7F9 150 mg/kg), 5.9 fold. For the same molecule, the “decrease of METH ClT compared with METH alone” value in [8] (ch-mAb7F9 15 mg/kg (low dose)) amounted to 13 fold; in series [8] (ch-mAb7F9 150 mg/kg (high dose)), 196 fold. Further, the “health changes (eating behavior, body weight)” value in series [9] is recorded as “no significant health changes”. For the same molecule, the “average activity (capacity for binding METH per quantity of mAb)” value in series [10] (first GMP-compliant lot, converted from ITC stoichiometry) was found to be 1.96 μg METH bound per mg mAb.

(Values after article PMC3984342 (mAbs, 2013).)
